Measurements reported in article PMC6606825 (Journal of Ginseng Research, 2018).
Marks after values point to notes of the source that are not given here.

Test: Pharmacokinetics of CK and its metabolite 20
Format: in vivo, healthy Chinese volunteers
Outline: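 Healthy adults given one oral tablet dose fasting (overnight, or 10 h in a crossover food-effect arm); 30 subjects from the 100/200/400 mg groups were pooled with 24 from 200 mg fasting periods. Plasma was stored at −70°C, extracted with MTBE plus internal standards and assayed by LC-MS/MS. Cmax was observed and AUClast calculated by linear trapezoid, each divided by dose. The metabolite/parent ratio was also calculated. Genotyping used Sequenom MassARRAY, and log-transformed values were compared by one-way ANOVA.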

CC(C)=CCC[C@](C)(O)[C@H]1CC[C@]2(C)[C@@H]1[C@H](O)C[C@@H]1[C@@]3(C)CC[C@H](O)C(C)(C)[C@@H]3CC[C@]12C [20(S)-PPD, 20(S)-protopanaxadiol]
20(S)-PPD AUClast/D (CFTR rs2106155 CC, mean (SD)): 0.76 (0.87) | 20(S)-PPD Cmax/D (CFTR rs2106155 CC, mean (SD)): 0.02 (0.02) | Ratio 20(S)-PPD/CK AUClast/D (CFTR rs2106155 CC, mean (SD)): 3.73 (6.73) % | Ratio 20(S)-PPD/CK Cmax/D (CFTR rs2106155 CC, mean (SD)): 0.80 (1.29) % | 20(S)-PPD AUClast/D (CFTR rs2237726 CC, mean (SD)): 0.72 (0.85) | 20(S)-PPD Cmax/D (CFTR rs2237726 CC, mean (SD)): 0.02 (0.02) | Ratio 20(S)-PPD/CK AUClast/D (CFTR rs2237726 CC, mean (SD)): 3.53 (6.59) % | Ratio 20(S)-PPD/CK Cmax/D (CFTR rs2237726 CC, mean (SD)): 0.80 (1.27) % | 20(S)-PPD AUClast/D (CFTR rs2237726 CT, mean (SD)): 0.84 (0.78) | 20(S)-PPD Cmax/D (CFTR rs2237726 CT, mean (SD)): 0.03 (0.03) | Ratio 20(S)-PPD/CK AUClast/D (CFTR rs2237726 CT, mean (SD)): 4.43 (5.17) % | Ratio 20(S)-PPD/CK Cmax/D (CFTR rs2237726 CT, mean (SD)): 1.42 (2.13) % | 20(S)-PPD AUClast/D (CFTR rs2237726 TT, mean (SD)): 1.10 (0.47) | 20(S)-PPD Cmax/D (CFTR rs2237726 TT, mean (SD)): 0.03 (0.02) | Ratio 20(S)-PPD/CK AUClast/D (CFTR rs2237726 TT, mean (SD)): 7.40 (10.14) % | Ratio 20(S)-PPD/CK Cmax/D (CFTR rs2237726 TT, mean (SD)): 1.63 (2.04) % | 20(S)-PPD AUClast/D (CFTR rs4148711 AA, mean (SD)): 0.97 (0.49) | 20(S)-PPD Cmax/D (CFTR rs4148711 AA, mean (SD)): 0.04 (0.02) | Ratio 20(S)-PPD/CK AUClast/D (CFTR rs4148711 AA, mean (SD)): 5.87 (7.37) % | Ratio 20(S)-PPD/CK Cmax/D (CFTR rs4148711 AA, mean (SD)): 1.40 (1.51) % | 20(S)-PPD AUClast/D (CFTR rs4148711 AT, mean (SD)): 0.90 (0.98) | 20(S)-PPD Cmax/D (CFTR rs4148711 AT, mean (SD)): 0.03 (0.04) | Ratio 20(S)-PPD/CK AUClast/D (CFTR rs4148711 AT, mean (SD)): 4.70 (7.26) % | Ratio 20(S)-PPD/CK Cmax/D (CFTR rs4148711 AT, mean (SD)): 1.40 (2.23) % | 20(S)-PPD AUClast/D (CFTR rs4148711 TT, mean (SD)): 0.63 (0.57) | 20(S)-PPD Cmax/D (CFTR rs4148711 TT, mean (SD)): 0.02 (0.02) | Ratio 20(S)-PPD/CK AUClast/D (CFTR rs4148711 TT, mean (SD)): 2.87 (3.42) % | Ratio 20(S)-PPD/CK Cmax/D (CFTR rs4148711 TT, mean (SD)): 0.66 (0.71) % | 20(S)-PPD AUClast/D (NR1I2 rs1464602 AA, mean (SD)): 0.69 (0.50) | 20(S)-PPD Cmax/D (NR1I2 rs1464602 AA, mean (SD)): 0.02 (0.02) | Ratio 20(S)-PPD/CK AUClast/D (NR1I2 rs1464602 AA, mean (SD)): 3.33 (3.32) % | Ratio 20(S)-PPD/CK Cmax/D (NR1I2 rs1464602 AA, mean (SD)): 0.85 (0.79) % | 20(S)-PPD AUClast/D (NR1I2 rs1464602 AG, mean (SD)): 0.85 (0.89) | 20(S)-PPD Cmax/D (NR1I2 rs1464602 AG, mean (SD)): 0.03 (0.03) | Ratio 20(S)-PPD/CK AUClast/D (NR1I2 rs1464602 AG, mean (SD)): 3.45 (6.88) % | Ratio 20(S)-PPD/CK Cmax/D (NR1I2 rs1464602 AG, mean (SD)): 0.80 (1.32) % | 20(S)-PPD AUClast/D (NR1I2 rs1464602 GG, mean (SD)): 1.09 (1.05) | 20(S)-PPD Cmax/D (NR1I2 rs1464602 GG, mean (SD)): 0.04 (0.04) | Ratio 20(S)-PPD/CK AUClast/D (NR1I2 rs1464602 GG, mean (SD)): 7.81 (8.88) % | Ratio 20(S)-PPD/CK Cmax/D (NR1I2 rs1464602 GG, mean (SD)): 2.40 (3.04) % | 20(S)-PPD AUClast/D (NR1I2 rs1523127 AA, mean (SD)): 0.87 (0.86) | 20(S)-PPD Cmax/D (NR1I2 rs1523127 AA, mean (SD)): 0.03 (0.03) | Ratio 20(S)-PPD/CK AUClast/D (NR1I2 rs1523127 AA, mean (SD)): 4.60 (7.04) % | Ratio 20(S)-PPD/CK Cmax/D (NR1I2 rs1523127 AA, mean (SD)): 1.27 (1.98) % | 20(S)-PPD AUClast/D (NR1I2 rs1523127 CA, mean (SD)): 0.73 (0.52) | 20(S)-PPD Cmax/D (NR1I2 rs1523127 CA, mean (SD)): 0.02 (0.02) | Ratio 20(S)-PPD/CK AUClast/D (NR1I2 rs1523127 CA, mean (SD)): 3.64 (3.52) % | Ratio 20(S)-PPD/CK Cmax/D (NR1I2 rs1523127 CA, mean (SD)): 0.87 (0.80) % | 20(S)-PPD AUClast/D (NR1I2 rs1523127 CC, n = 1): 0.32 (−) ^2) | 20(S)-PPD Cmax/D (NR1I2 rs1523127 CC, n = 1): 0.01 (−) ^2) | Ratio 20(S)-PPD/CK AUClast/D (NR1I2 rs1523127 CC, n = 1): 1.14 (−) ^2) % | Ratio 20(S)-PPD/CK Cmax/D (NR1I2 rs1523127 CC, n = 1): 0.22 (−) ^2) % | 20(S)-PPD AUClast/D (NR1I2 rs2276707 CC, mean (SD)): 0.79 (0.54) | 20(S)-PPD Cmax/D (NR1I2 rs2276707 CC, mean (SD)): 0.03 (0.02) | Ratio 20(S)-PPD/CK AUClast/D (NR1I2 rs2276707 CC, mean (SD)): 5.07 (6.48) % | Ratio 20(S)-PPD/CK Cmax/D (NR1I2 rs2276707 CC, mean (SD)): 1.15 (1.37) % | 20(S)-PPD AUClast/D (NR1I2 rs2276707 CT, mean (SD)): 0.79 (0.77) | 20(S)-PPD Cmax/D (NR1I2 rs2276707 CT, mean (SD)): 0.03 (0.03) | Ratio 20(S)-PPD/CK AUClast/D (NR1I2 rs2276707 CT, mean (SD)): 3.49 (4.74) % | Ratio 20(S)-PPD/CK Cmax/D (NR1I2 rs2276707 CT, mean (SD)): 1.12 (1.87) % | 20(S)-PPD AUClast/D (NR1I2 rs2276707 TT, mean (SD)): 1.04 (1.19) | 20(S)-PPD Cmax/D (NR1I2 rs2276707 TT, mean (SD)): 0.03 (0.03) | Ratio 20(S)-PPD/CK AUClast/D (NR1I2 rs2276707 TT, mean (SD)): 5.91 (10.37) % | Ratio 20(S)-PPD/CK Cmax/D (NR1I2 rs2276707 TT, mean (SD)): 1.27 (1.99) % | 20(S)-PPD AUClast/D (NR1I2 rs2472682 AA, mean (SD)): 1.08 (1.14) | 20(S)-PPD Cmax/D (NR1I2 rs2472682 AA, mean (SD)): 0.04 (0.04) | Ratio 20(S)-PPD/CK AUClast/D (NR1I2 rs2472682 AA, mean (SD)): 7.47 (9.73) % | Ratio 20(S)-PPD/CK Cmax/D (NR1I2 rs2472682 AA, mean (SD)): 2.06 (2.76) % | 20(S)-PPD AUClast/D (NR1I2 rs2472682 CA, mean (SD)): 0.66 (0.50) | 20(S)-PPD Cmax/D (NR1I2 rs2472682 CA, mean (SD)): 0.02 (0.02) | Ratio 20(S)-PPD/CK AUClast/D (NR1I2 rs2472682 CA, mean (SD)): 2.12 (1.73) % | Ratio 20(S)-PPD/CK Cmax/D (NR1I2 rs2472682 CA, mean (SD)): 0.59 (0.51) % | 20(S)-PPD AUClast/D (NR1I2 rs2472682 CC, mean (SD)): 0.87 (0.59) | 20(S)-PPD Cmax/D (NR1I2 rs2472682 CC, mean (SD)): 0.03 (0.02) | Ratio 20(S)-PPD/CK AUClast/D (NR1I2 rs2472682 CC, mean (SD)): 5.01 (4.45) % | Ratio 20(S)-PPD/CK Cmax/D (NR1I2 rs2472682 CC, mean (SD)): 1.17 (0.97) % | 20(S)-PPD AUClast/D (NR1I2 rs6785049 AA, mean (SD)): 0.75 (0.59) | 20(S)-PPD Cmax/D (NR1I2 rs6785049 AA, mean (SD)): 0.03 (0.02) | Ratio 20(S)-PPD/CK AUClast/D (NR1I2 rs6785049 AA, mean (SD)): 5.90 (7.79) % | Ratio 20(S)-PPD/CK Cmax/D (NR1I2 rs6785049 AA, mean (SD)): 1.37 (1.63) % | 20(S)-PPD AUClast/D (NR1I2 rs6785049 AG, mean (SD)): 0.72 (0.54) | 20(S)-PPD Cmax/D (NR1I2 rs6785049 AG, mean (SD)): 0.03 (0.02) | Ratio 20(S)-PPD/CK AUClast/D (NR1I2 rs6785049 AG, mean (SD)): 2.64 (2.47) % | Ratio 20(S)-PPD/CK Cmax/D (NR1I2 rs6785049 AG, mean (SD)): 0.69 (0.58) % | 20(S)-PPD AUClast/D (NR1I2 rs6785049 GG, mean (SD)): 1.11 (1.21) | 20(S)-PPD Cmax/D (NR1I2 rs6785049 GG, mean (SD)): 0.04 (0.04) | Ratio 20(S)-PPD/CK AUClast/D (NR1I2 rs6785049 GG, mean (SD)): 6.66 (9.43) % | Ratio 20(S)-PPD/CK Cmax/D (NR1I2 rs6785049 GG, mean (SD)): 1.98 (2.90) % | 20(S)-PPD AUClast/D (NR1I2 rs7643645 AA, mean (SD)): 0.95 (0.87) | 20(S)-PPD Cmax/D (NR1I2 rs7643645 AA, mean (SD)): 0.03 (0.03) | Ratio 20(S)-PPD/CK AUClast/D (NR1I2 rs7643645 AA, mean (SD)): 5.31 (8.06) % | Ratio 20(S)-PPD/CK Cmax/D (NR1I2 rs7643645 AA, mean (SD)): 1.16 (1.57) % | 20(S)-PPD AUClast/D (NR1I2 rs7643645 AG, mean (SD)): 0.66 (0.76) | 20(S)-PPD Cmax/D (NR1I2 rs7643645 AG, mean (SD)): 0.03 (0.03) | Ratio 20(S)-PPD/CK AUClast/D (NR1I2 rs7643645 AG, mean (SD)): 3.34 (5.02) % | Ratio 20(S)-PPD/CK Cmax/D (NR1I2 rs7643645 AG, mean (SD)): 1.21 (2.09) % | 20(S)-PPD AUClast/D (NR1I2 rs7643645 GG, mean (SD)): 1.14 (0.42) | 20(S)-PPD Cmax/D (NR1I2 rs7643645 GG, mean (SD)): 0.04 (0.02) | Ratio 20(S)-PPD/CK AUClast/D (NR1I2 rs7643645 GG, mean (SD)): 4.98 (4.18) % | Ratio 20(S)-PPD/CK Cmax/D (NR1I2 rs7643645 GG, mean (SD)): 1.03 (0.83) %
